Screening data from PubChem.
MEKK2wt PB1 HTS: raises or lowers MEK5 binding to wildtype human MEKK2 PB1 domain | bead flow cytometry, Alexa488-MEK5 binding to MEKK2 WT; actives lie on both sides | actives 1.1% (n = 290,000) | binding response (% of control), % at 10 µM; in the data active = binding response below about 67% or above about 130%
ABCB1 block: inhibitors of human ABCB1 transporter, ABCG2 counter-screen; P08183; CCRF-Adr cells, JC-1 efflux, flow cytometry; inhibition, % at 6.6 µM; actives 0.067% (n = 190,000); in the data active = inhibition above about 40%;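 also: 0% = vehicle and 100% = reference inhibitor; higher value means more JC-1 retained so stronger ABCB1 efflux block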
ABCG2 block: human ABCG2 inhibition, ABCB1 as counter-screen. AID 1325. IgMXP3 cells, JC-1 efflux, flow cytometry. Q9UNQ0. actives 0.1% (n = 190,000). inhibition, % at 6.6 µM;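 active = inhibition above 80%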;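 also: 0% = DMSO and 100% = nicardipine control wells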
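Read-out basis: Efflux inhibition in percent versus controls | Test system: ABCG2 IgMXP3 and barcoded ABCB1 CCRF-Adr cell mix | Quantity: 3 million cells/mL in well | Schedule: 10 min at 25 °C | Control set: Nicardipine as high control, DMSO as low control | Reagent: JC-1 as fluorescent efflux pump substrate | Signal: Flow cytometry of retained JC-1 fluorescence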
MEKK3 PB1 HTS: raises or lowers MEK5 binding to the human MEKK3 PB1 domain; Q99759; bead-based flow cytometry, Alexa488-MEK5 binding to MEKK3; actives lie on both sides; 0 = blocked by unlabeled MEK5, 100 = vehicle; binding response (% of control), % at 10 µM; actives 1.4% (n = 290,000); AID 1529;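 active = binding response more than 3 SD above or below the average of its plate-row segment, actives on both sides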;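 also: Alexa488 bead fluorescence after subtracting the streptavidin-only scavenger bead signal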
MEKK2mut PB1 HTS: signal of MEK5 binding to mutant human MEKK2 PB1 domain. bead flow cytometry, Alexa488-MEK5 binding to MEKK2 mutant. percent response, % at 10 µM. actives 0.35% (n = 290,000). AID 1530; in the data active = percent response above about 24%, passing the limit was not always enough
MEKK2wt confirm: raises or lowers MEK5 binding to wildtype human MEKK2, retest; shares compounds with MEKK3 PB1 HTS; bead flow cytometry, Alexa488-MEK5 binding to MEKK2 WT; actives lie on both sides; binding response (% of control), % at 10 µM; actives 2.4% (n = 5,900); AID 1892; in the data active = binding response below about 16% or above about 210%; inactive = in between
MEKK2mut-MEK5: signal of MEK5 binding to mutant human MEKK2, retest; shares compounds with MEKK3 PB1 HTS; bead flow cytometry, Alexa488-MEK5 binding to MEKK2 mutant; percent response, % at 10 µM; actives 2% (n = 5,900); AID 1893; in the data active = percent response mostly above about 71%, no sharp cut-off; inactive = mostly below about 38%;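 also: higher means compound restores mutant binding toward wildtype level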
MEKK3 confirm: confirmation of inhibitors of MEK5 binding to human MEKK3; shares compounds with MEKK3 PB1 HTS; bead flow cytometry, Alexa488-MEK5 binding to MEKK3; hits give low values; binding response (% of control), % at 10 µM; actives 1.8% (n = 5,900); AID 1894;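 active = binding response below 72% of control, or above a set upper limit, though filed actives all read lower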;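 also: 100% = DMSO only wells and 0% = binding blocked by excess unlabeled MEK5; lower values mean stronger disruption of MEK5 binding to MEKK3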
Numbers without * were called inactive; x = no result shown; [ ] = dose if it differs, or a comment. Only some compounds are listed: those with a hit (about 2.3% of all), similar ones and a draw of the others.

SMILES	MEKK2wt PB1 HTS	ABCB1 block	ABCG2 block	MEKK3 PB1 HTS	MEKK2mut PB1 HTS	MEKK2wt confirm	MEKK2mut-MEK5	MEKK3 confirm
c1coc(CNC2CCCCCCC2)c1	106	0	5	98	1	x	x	x
Cc1c(C(=O)NC2CCCc3ccccc32)oc2ccc(S(=O)(=O)N3CCOCC3)cc12 (configuration not stated)	84	0	-2	82*[inhibitor]	-3	101	0	101
CC(=O)NCCn1c(C)cc2ccccc21	106	0	1	101	5	x	x	x
S=C(NCCC(c1ccccc1)c1ccccc1)Nc1cccc(Cl)c1	5.0*	3	21	95	32*	105	-5	102
C=CCn1c(C)c(/C=C/c2cc[n+](C)cc2)c2ccccc21	94	x	x	113	62*	116	-2	98
C=CCN1C(=O)/C(=c2\sc3nc(=O)c(Cc4ccccc4)nn3c2=O)c2ccccc21	-4.0*[inhibitor]	x	x	95	-2	89	-2	91
COc1cccc(C(=O)NC2CCNCC2)c1	99	x	x	101	1	x	x	x
CCCCn1cc(SCC(=O)O)c2ccccc21	-1.0*[inhibitor]	1	0	-1.0*[inhibitor]	-21	101	0	102
Cc1ccc(NC(=O)CCn2nc(C)cc2C)cc1	139*	0	4	142*	10	101	1	100
CCCCOC(=O)Nc1ccc(S(=O)(=O)Nc2onc(C)c2C)cc1	97	x	x	97	5	x	x	x
COc1cc2ccccc2cc1C(=O)N1CC(C)CC(C)C1 (configuration not stated)	98	x	x	96	1	x	x	x
CN1CCC(=O)N([C@H](CSc2ccccc2)c2ccccc2)CC1	109	x	x	101	0	x	x	x
O=C(CSc1nc2ccccc2c(=O)n1Cc1ccc(Cl)cc1)NCc1cccs1	96	2	2	100	-2	x	x	x
C=C(C)C(=O)Nc1nnc(-c2ccccc2C)s1	66	1	6	74*[inhibitor]	-9	103	4	102
CS(=O)(=O)c1cccc(C(=O)Nc2ccc3c(c2)OCCCO3)c1	98	x	x	102	-1	x	x	x
NC(=O)C1CCN(C(=O)NC(=O)c2ccccc2)CC1	100	x	x	101	2	x	x	x
O=C(Cc1ccc(Cl)cc1)NCCCNC(=O)c1cccnc1	100	x	x	99	6	x	x	x
O=C(Nn1c(O)c(C=C2N=c3ccccc3=N2)sc1=S)c1ccccc1	17*[inhibitor]	-1	-1	65	-39	52	-23	91
S=C(NCCN(C1CCCCC1)C1CCCC1)Nc1cccc(Cl)c1	134*	x	x	97	12	145	24	107
CCOc1ccccc1N1CCN(C(=S)NCc2ccco2)CC1	92	0	3	64*[inhibitor]	-1	107	5	107
CCOC(=O)c1c(C)[nH]c(C)c1S(=O)(=O)NC(CC)CN1CCOCC1 (configuration not stated)	108	x	x	102	6	x	x	x
CCC(C)c1ccc(OCc2ccc(C(=O)O)o2)cc1 (configuration not stated)	107	x	x	101	4	x	x	x
CN(C(=O)c1cc(-c2ccccc2)on1)C1CCCCC1	89	x	x	98	-7	x	x	x
Cc1cccc(C)c1NS(=O)(=O)c1ccc(NC(=O)c2ccc(Cl)c([N+](=O)[O-])c2)cc1	115	0	0	140*	1	100	-2	101
COCCN1CCN(C(=O)C2CCC(=O)N(Cc3ccccc3OC)C2)CC1 (configuration not stated)	109	x	x	103	10	x	x	x
SMILES	MEKK2wt PB1 HTS	ABCB1 block	ABCG2 block	MEKK3 PB1 HTS	MEKK2mut PB1 HTS	MEKK2wt confirm	MEKK2mut-MEK5	MEKK3 confirm
CCCCN1C(=O)CCC(C(=O)O)C1c1ccccc1 (configuration not stated)	-1.0*[inhibitor]	0	-1	0.0*[inhibitor]	-17	91	-7	85
COc1ccc(/C=N/N=C2/NC(=O)C(CC(=O)O)S2)cc1OCc1ccccc1Cl (configuration not stated)	109	-1	-6	146*	0	106	13	109
Cc1ccc(O)c(-c2cc(C(=O)Nc3ccc(S(=O)(=O)N4CC(C)OC(C)C4)cc3)[nH]n2)c1 (configuration not stated)	107	-1	-2	123*	3	104	-4	99
O=C(Cc1csc(Nc2nc(=S)[nH]c3ccccc23)n1)NCc1ccc(Cl)cc1	99	-1	0	95	3	x	x	x
C1CCC(C(CC2CCCCN2)C2CCCCC2)CC1 (configuration not stated)	171*	1	0	86	17	140	28	102
Cc1nn(Cc2ccccc2Cl)c(C)c1NC(=O)CSc1n[nH]c(C)c1[N+](=O)[O-]	112	1	23	102	16	x	x	x
COc1cc(OC)cc(C(=O)NC(=S)N(Cc2ccccc2)C(C)C)c1	95	x	x	91	-7	x	x	x
Cc1ccc(S(=O)(=O)Oc2ccccc2/C=N/N=C(N)N)cc1	149*	1	2	115	19	118	14	102
CCCN1CCN(CCCNC(=O)c2cc3c(=O)oc4ccc(C)cc4c3s2)CC1	103	x	x	93	3	x	x	x
O=C(O)c1nn(Cc2ncc(-c3cccc(Cl)c3)o2)c(=O)c2ccccc12	92	x	x	98	0	x	x	x
CCN1CCN(C(c2ccc(C(F)(F)F)cc2)c2ccc3cccnc3c2O)CC1 (configuration not stated)	164*	x	x	115	40*	166	40	106
CCc1cccc(C)c1N(C(=O)Cn1c(=O)[nH]c2ccccc21)C(C)COC (configuration not stated)	114	0	-2	111	24*	99	-3	100
COc1ccc(OCc2n(CC(=O)OC3CC(C)CCC3C(C)C)c3ccccc3[n+]2C)cc1 (configuration not stated)	162*	x	x	111	40	158	29	108
CCn1c(SCC(=O)O)nc2sc3c(c2c1=O)CCC3	-1.0*[inhibitor]	0	1	1.0*[inhibitor]	-9	96	-6	101
CCOP(=O)(OCC)C(Nc1ccccn1)c1ccccc1 (configuration not stated)	108	1	4	135*	1	91	-14	94
O=C(N/N=C\C=C\c1ccc2c(c1)OCO2)c1cccnc1	109	-1	2	135*	1	103	0	101
COc1ccccc1NC(=S)N1CCOCC1	99	0	2	73*[inhibitor]	0	100	1	104
CNC(=S)Nc1cccc(-c2cnc3ccccc3n2)c1	102	x	x	103	7	x	x	x
